The source made the active and inactive calls. The rule behind the calls is not given here.
Assays:
[1] = tested on: Mus musculus; assay: Toxicity in HBV infected 1.3.32 transgenic mouse liver assessed as hepatitis at 1 mg/kg, iv single dose after 6 days by rotine […] method; assay type: organism-based; design: dose 1 mg/kg, route intravenous; settings: in vivo, 144 h
In short: (§1)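 Male HBV 1.3.32 transgenic mice, 8–12 weeks, HBeAg-matched. Each got a single i.v. dose in saline/mannitol: 1 mg/kg examined at day 1, 2 or 6, or 0.2, 1.0 or 5.0 mg/kg examined at 24 h. Diluent-only animals served as controls. Livers from representative mice were fixed in zinc-buffered formalin, embedded in paraffin and stained with H&E for pathology.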

[2] = tested on: Mus musculus; assay: Toxicity in 1.3.32 transgenic mouse liver assessed as serum alanine aminotransferase level at 1 mg/kg, iv after 2 days; assay type: organism-based; design: dose 1 mg/kg, route intravenous; settings: in vivo, 48 h
In short: (§2)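 Serum ALT was read spectrophotometrically with Infinity ALT reagent against enzyme standards. Mice were HBV 1.3.32 transgenic males, 8–12 weeks, HBeAg-matched, with 3–4 per group. They received a single i.v. injection in 0.9% NaCl/mannitol: 1 mg/kg sampled at 1, 2, 3 or 6 days, or 0.2, 1 or 5 mg/kg sampled at 24 h. Controls got diluent only.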

[3] = tested on: Hepatitis B virus; settings: 1 mg/kg
[4] = tested on: Hepatitis B virus; settings: Liver, 1 mg/kg
[5] = tested on: Hepatitis B virus; settings: Liver, 1 mg/kg; remark: listed apart in the source
[6] = tested on: Hepatitis B virus; settings: 1 mg/kg; remark: listed apart in the source
[7] = tested on: Hepatitis B virus; settings: 0.2 mg/kg
[8] = tested on: Mus musculus; assay: Toxicity in 1.3.32 transgenic mouse assessed as serum alanine aminotransferase level liver at 1 mg/kg, iv after 6 days […]; assay type: organism-based; design: dose 1 mg/kg, route intravenous; settings: in vivo, 144 h
[9] = tested on: Mus musculus; assay: Toxicity in HBV infected 1.3.32 transgenic mouse liver assessed as serum alanine aminotransferase level at 5 mg/kg, iv after 24 hrs; assay type: organism-based; design: dose 5 mg/kg, route intravenous; settings: in vivo; in short: as §2
[10] = tested on: Mus musculus; assay: Toxicity in HBV infected 1.3.32 transgenic mouse assessed as labored breathing, hunched posture at 5 mg/kg, iv after 24 hrs; assay type: organism-based; design: dose 5 mg/kg, route intravenous; settings: in vivo
[11] = tested on: Hepatitis B virus; settings: 5 mg/kg
[12] = tested on: Hepatitis B virus; settings: 1 mg/kg; remark: listed apart in the source
[13] = tested on: Mus musculus; assay: Toxicity in HBV infected 1.3.32 transgenic mouse liver assessed as hepatitis at 1 mg/kg, iv single dose after 1 day by rotine […] method; assay type: organism-based; design: dose 1 mg/kg, route intravenous; settings: in vivo, 24 h; in short: as §1
[14] = tested on: Mus musculus; assay: Toxicity in HBV infected 1.3.32 transgenic mouse liver assessed as hepatitis at 5 mg/kg, iv single dose after 24 hrs by rotine […] method; assay type: organism-based; design: dose 5 mg/kg, route intravenous; settings: in vivo; in short: as §1
[15] = tested on: Hepatitis B virus; assay: Antiviral activity against HBV infected in 1.3.32 transgenic mouse assessed as serum HBeAg level at 5 mg/kg, iv single dose after 24 hrs by ELISA; assay type: functional
In short: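 Serum HBeAg and HBsAg were measured by ELISA in HBV 1.3.32 transgenic mice (male, 8-12 wk) after one i.v. dose in 0.9% NaCl/mannitol. Values are relative to control mice given diluent. 3-4 mice per group; mean ± SEM; Student's t test.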

[16] = tested on: Mus musculus; assay: Toxicity in HBV infected 1.3.32 transgenic mouse assessed as stress, ruffled fur at 5 mg/kg, iv after 24 hrs; assay type: organism-based; design: dose 5 mg/kg, route intravenous; settings: in vivo
[17] = tested on: Mus musculus; assay: Toxicity in HBV infected 1.3.32 transgenic mouse liver assessed as hepatitis at 1 mg/kg, iv single dose after 2 days by rotine […] method; assay type: organism-based; design: dose 1 mg/kg, route intravenous; settings: in vivo, 48 h; in short: as §1
[18] = tested on: Mus musculus; assay: Toxicity in HBV infected 1.3.32 transgenic mouse liver assessed as hepatitis at 0.2 mg/kg, iv single dose after 24 hrs by rotine […] method; assay type: organism-based; design: dose 0.2 mg/kg, route intravenous; settings: in vivo; in short: as §1

`CC(C)C[C@H](NC(=O)[C@H](Cc1ccccc1)NC(=O)c1cnccn1)B(O)O` [BORTEZOMIB] was tested, and the Activity [1] was “Non-toxic”, the Activity [2] was “Toxic” and the inhibition [3] was “Active”. For the same molecule, the inhibition [4] was “Active”, the inhibition [5] was “Active” and the inhibition [6] was “Active”. The inhibition [7] was “inactive”, the Activity [8] was “Non-toxic” and the Activity [9] was “Toxic”. The Activity [10] was “Toxic”, the inhibition [11] was “Active” and the inhibition [12] was “inactive”. For the same molecule, the Activity [13] was “Non-toxic”, the Activity [14] was “Non-toxic” and the Activity [15] was 50%. The Activity [16] was “Toxic”, the Activity [17] was “Non-toxic” and the Activity [18] was “Non-toxic”.
